# In ChEMBL document CHEMBL4823251, “Structure-Based Exploration of Selectivity for ATM Inhibitors in Huntington's Disease” (J Med Chem, 2021):
# Assays:
# [1] = Kinetic solubility of the compound in pH 7.4 PBS buffer incubated for 2 hrs using orbital shaker by LC-UV mass spectrometry; format: physicochemical; conditions: read-out: Kinetic_solubility
# How it was run: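 Shaken on an orbital shaker for 2 h at room temperature, then filtered. Filtrate analysed by LC-UV with MS confirmation, calibrated against 200 μM and 10 μM DMSO dilutions.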
# [2] = target: Serine/threonine-protein kinase ATR (Homo sapiens, UniProt Q13535); experiment: Inhibition of ATR in human HT-29 cells assessed as reduction in CHK1 phosphorylation incubated for 4 hrs; format: cell-based
# How it was run: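 HT29 cells seeded at 25k/well overnight, then treated with compound titrations (0.3% DMSO) plus 10 μM gemcitabine for 4 h. Cells fixed in paraformaldehyde, permeabilized with Triton-X, and stained for phospho-Chk1 and total Chk1 using LI-COR IRDye detection. Ratio normalized to DMSO and 30 μM AZ-20 controls. IC50 is the mean of at least two experiments.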
# [3] = target: T1, Phosphatidylinositol 3-kinase catalytic subunit type 3 (Homo sapiens, UniProt Q8NEB9); experiment: Inhibition of full length recombinant GST-tagged human VPS34 expressed in baculovirus expression system using PI/PS as substrate incubated for 60 mins in presence of ATP at Km concentration by luminescence assay
# T1 sequence (Q8NEB9 whole entry): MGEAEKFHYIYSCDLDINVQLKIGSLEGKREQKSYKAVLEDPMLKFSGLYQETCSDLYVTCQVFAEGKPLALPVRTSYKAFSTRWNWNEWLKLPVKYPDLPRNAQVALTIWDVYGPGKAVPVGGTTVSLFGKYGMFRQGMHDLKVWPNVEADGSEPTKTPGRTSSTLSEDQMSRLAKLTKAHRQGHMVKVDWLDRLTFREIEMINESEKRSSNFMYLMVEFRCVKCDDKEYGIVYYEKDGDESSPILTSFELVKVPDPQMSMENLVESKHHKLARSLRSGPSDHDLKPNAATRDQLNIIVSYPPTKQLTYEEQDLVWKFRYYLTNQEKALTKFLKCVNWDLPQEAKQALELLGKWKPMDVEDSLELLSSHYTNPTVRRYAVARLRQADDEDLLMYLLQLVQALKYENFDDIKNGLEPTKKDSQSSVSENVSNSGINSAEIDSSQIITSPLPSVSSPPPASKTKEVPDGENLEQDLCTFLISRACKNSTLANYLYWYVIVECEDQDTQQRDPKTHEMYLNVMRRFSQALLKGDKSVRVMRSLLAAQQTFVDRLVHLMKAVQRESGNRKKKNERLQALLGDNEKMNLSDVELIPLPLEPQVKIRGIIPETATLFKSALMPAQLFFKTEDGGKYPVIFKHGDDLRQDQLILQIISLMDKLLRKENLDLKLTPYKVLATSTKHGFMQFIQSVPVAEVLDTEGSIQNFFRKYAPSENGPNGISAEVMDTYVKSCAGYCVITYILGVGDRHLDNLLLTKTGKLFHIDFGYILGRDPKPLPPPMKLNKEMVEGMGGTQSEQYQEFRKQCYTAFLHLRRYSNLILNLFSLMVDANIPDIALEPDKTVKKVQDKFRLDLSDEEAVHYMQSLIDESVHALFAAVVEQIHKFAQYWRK
# [4] = Aqueous solubility of the compound in pH 7.4; format: physicochemical; conditions: buffer
# [5] = Volume of distribution at steady state in C57Bl/6 mouse at 2 mg/kg, iv administered as single dose; format: ADME, organism-based; conditions: in vivo, read-out: Vdss
# How it was run: (§1)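 Male C57BL/6 mice given a slow tail-vein bolus of a 0.4 mg/mL solution in 10:40:50 DMSO/PEG/H₂O, at 2 mg/kg (5 mL/kg) or 0.8 mg/kg (2 mL/kg). Plasma and brain sampled over 8 h, n = 3 per time point, and measured by LC–MS/MS. Noncompartmental analysis on mean concentrations with linear-trapezoidal AUC. Kp is the brain/plasma AUC ratio of total concentrations; Kpuu uses free concentrations, corrected by equilibrium-dialysis plasma and brain binding.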
# [6] = Half life in C57Bl/6 mouse at 2 mg/kg, iv administered as single dose; format: ADME, organism-based; conditions: in vivo; how it was run: as §1
# [7] = Brain to plasma permeability coefficient, Kp in C57Bl/6 mouse at 2 mg/kg, iv administered as single dose; format: ADME, organism-based; conditions: brain and plasma; how it was run: as §1
# [8] = target: T2, Serine-protein kinase ATM (Homo sapiens, UniProt Q13315); experiment: Inhibition of ATM in human U2OS cells assessed as reduction in etoposide-stimulated KAP1 phosphorylation incubated for 60 mins by immunoreactivity assay; format: cell-based
# T2 sequence (Q13315 whole entry): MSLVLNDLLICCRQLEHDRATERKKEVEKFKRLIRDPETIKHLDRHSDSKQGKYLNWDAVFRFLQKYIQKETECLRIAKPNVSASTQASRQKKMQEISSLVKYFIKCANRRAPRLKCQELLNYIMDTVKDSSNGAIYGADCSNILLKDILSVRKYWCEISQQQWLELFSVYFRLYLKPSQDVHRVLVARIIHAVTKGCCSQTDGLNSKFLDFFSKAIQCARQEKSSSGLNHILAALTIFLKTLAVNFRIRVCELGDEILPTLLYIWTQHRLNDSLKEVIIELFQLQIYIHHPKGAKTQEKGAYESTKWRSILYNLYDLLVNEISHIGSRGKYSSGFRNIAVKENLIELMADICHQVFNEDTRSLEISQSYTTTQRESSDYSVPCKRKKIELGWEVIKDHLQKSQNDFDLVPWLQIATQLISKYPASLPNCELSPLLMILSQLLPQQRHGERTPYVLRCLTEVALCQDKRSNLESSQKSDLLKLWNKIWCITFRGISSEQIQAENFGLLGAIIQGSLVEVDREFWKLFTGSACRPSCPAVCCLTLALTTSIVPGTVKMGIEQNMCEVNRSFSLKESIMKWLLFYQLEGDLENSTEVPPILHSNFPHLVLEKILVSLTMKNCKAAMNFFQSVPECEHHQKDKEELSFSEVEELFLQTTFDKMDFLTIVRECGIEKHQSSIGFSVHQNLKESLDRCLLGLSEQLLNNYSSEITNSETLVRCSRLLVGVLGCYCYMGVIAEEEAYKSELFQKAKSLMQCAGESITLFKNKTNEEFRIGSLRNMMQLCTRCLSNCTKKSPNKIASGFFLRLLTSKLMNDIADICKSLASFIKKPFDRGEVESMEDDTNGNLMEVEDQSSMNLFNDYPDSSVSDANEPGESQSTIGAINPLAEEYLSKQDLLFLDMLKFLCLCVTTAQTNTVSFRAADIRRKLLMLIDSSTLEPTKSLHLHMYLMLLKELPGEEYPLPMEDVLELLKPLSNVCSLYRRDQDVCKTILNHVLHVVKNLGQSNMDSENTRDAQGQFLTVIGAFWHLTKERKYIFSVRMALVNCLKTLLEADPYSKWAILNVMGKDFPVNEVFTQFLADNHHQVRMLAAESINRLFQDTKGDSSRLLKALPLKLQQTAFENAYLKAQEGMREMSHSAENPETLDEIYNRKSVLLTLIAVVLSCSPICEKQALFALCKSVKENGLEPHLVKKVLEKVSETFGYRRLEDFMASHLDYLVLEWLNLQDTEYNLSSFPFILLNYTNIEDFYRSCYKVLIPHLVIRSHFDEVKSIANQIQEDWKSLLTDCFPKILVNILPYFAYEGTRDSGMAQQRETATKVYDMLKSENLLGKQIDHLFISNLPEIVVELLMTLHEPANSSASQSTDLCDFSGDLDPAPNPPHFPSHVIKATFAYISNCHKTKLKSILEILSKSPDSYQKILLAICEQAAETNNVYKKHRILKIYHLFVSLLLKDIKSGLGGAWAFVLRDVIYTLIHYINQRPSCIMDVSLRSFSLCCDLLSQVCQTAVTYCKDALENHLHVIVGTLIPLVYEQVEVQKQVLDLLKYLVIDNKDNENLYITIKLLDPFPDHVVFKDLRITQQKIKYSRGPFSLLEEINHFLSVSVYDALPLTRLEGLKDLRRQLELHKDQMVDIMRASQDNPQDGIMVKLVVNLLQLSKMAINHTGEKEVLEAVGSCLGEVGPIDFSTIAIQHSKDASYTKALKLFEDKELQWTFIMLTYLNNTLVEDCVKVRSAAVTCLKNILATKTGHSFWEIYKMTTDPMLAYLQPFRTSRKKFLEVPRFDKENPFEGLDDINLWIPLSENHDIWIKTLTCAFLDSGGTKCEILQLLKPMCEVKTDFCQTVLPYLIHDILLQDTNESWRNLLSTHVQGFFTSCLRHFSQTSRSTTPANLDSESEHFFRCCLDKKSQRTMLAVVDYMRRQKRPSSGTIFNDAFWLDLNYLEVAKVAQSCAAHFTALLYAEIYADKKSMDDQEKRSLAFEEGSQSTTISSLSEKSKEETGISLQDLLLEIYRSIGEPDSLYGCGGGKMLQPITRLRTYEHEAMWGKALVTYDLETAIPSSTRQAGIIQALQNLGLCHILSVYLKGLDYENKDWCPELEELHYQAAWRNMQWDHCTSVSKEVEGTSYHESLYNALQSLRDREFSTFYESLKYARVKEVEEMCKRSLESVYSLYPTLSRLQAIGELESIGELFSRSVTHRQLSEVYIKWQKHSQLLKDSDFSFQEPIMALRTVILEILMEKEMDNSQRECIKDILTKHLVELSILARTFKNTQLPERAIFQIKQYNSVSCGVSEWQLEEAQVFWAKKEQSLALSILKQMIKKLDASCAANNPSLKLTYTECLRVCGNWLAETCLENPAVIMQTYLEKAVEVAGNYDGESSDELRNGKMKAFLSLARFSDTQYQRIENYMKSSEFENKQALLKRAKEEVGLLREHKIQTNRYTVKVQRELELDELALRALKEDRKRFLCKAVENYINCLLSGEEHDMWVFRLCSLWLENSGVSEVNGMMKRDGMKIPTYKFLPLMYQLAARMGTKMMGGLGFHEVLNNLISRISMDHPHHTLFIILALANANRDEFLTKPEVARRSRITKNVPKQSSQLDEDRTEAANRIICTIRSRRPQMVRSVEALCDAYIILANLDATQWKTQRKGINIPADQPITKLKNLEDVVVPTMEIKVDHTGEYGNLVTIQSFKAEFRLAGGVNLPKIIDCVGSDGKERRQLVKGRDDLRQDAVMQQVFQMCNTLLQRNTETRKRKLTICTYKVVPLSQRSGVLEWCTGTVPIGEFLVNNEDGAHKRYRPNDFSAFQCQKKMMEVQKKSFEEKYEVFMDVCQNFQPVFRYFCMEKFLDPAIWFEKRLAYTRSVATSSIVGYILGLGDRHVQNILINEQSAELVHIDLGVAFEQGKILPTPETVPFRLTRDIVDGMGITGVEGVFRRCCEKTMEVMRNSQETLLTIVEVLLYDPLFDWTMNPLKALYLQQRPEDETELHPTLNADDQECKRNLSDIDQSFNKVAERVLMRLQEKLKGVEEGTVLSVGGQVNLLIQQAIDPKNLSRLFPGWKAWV
# How it was run: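 U2OS cells plated overnight at 6k cells/well (37 °C, 5% CO₂), then treated with compound titrations (0.3% DMSO) plus 100 μM etoposide for 60 min. Cells fixed in cold methanol and stained for phospho-KAP1 and total KAP1 using IRDye secondaries on a LI-COR Odyssey. IC50 is the mean of at least two experiments.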
# [9] = Clearance in C57Bl/6 mouse at 2 mg/kg, iv administered as single dose; format: ADME, organism-based; conditions: in vivo; how it was run: as §1
# [10] = target: T1, Phosphatidylinositol 3-kinase catalytic subunit type 3; experiment: Binding affinity to VPS34 (unknown origin)
# [11] = Unbound brain-to-plasma concentration ratio in C57Bl/6 mouse at 2 mg/kg, iv administered as single dose; format: ADME, organism-based; conditions: brain and plasma, read-out: K(p,uu,brain); how it was run: as §1
# [12] = target: T2, Serine-protein kinase ATM; experiment: Inhibition of full length recombinant FLAG-tagged human ATM assessed as decrease in p53 S15 phosphorylation using full length myc-tagged p53 as substrate incubated for 30 mins in presence of ATP by ELISA
# How it was run: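 Buffer was 25 mM HEPES pH 7.5 with MgCl₂, MnCl₂, Brij-35, glycerol, BSA and DTT (0.1% DMSO); reaction ran 30 min at 20 °C and was stopped with 70 mM EDTA. Product captured on anti-myc-coated plates and detected with anti-p53 pS15, HRP secondary and TMB, absorbance at 450 nm.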
# [13] = Effective efflux ratio of apparent permeability across basolateral to apical over apical to basolateral side in MDCK-MDR1 cells assessed as efflux ratio after 1 hr by LC-MS/MS analysis; format: ADME, cell-based, Canis lupus familiaris; conditions: dog, mdck-mdr1, 1 h
# How it was run: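 MDCKII MDR1 and wild-type cells seeded at 2 × 10⁵ cells/well in Transwells, cultured 3 days. Test compounds 10 μM in HBSS with 25 mM HEPES pH 7.4, dosed apical or basolateral in duplicate, 1 h at 37 °C. Lucifer yellow monolayer check, wells above 100 nm/s rejected. LC–MS/MS read-out. ER = Papp B>A/A>B. EER = MDR1 ER over wild-type ER.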
# [14] = Bioavailability in C57Bl/6 mouse at 10 mg/kg, po or 2 mg/kg, iv; conditions: in vivo
# [15] = Apparent permeability across apical to basolateral side in MDCK-MDR1 cells after 1 hr by LC-MS/MS analysis; format: ADME, cell-based, Canis lupus familiaris; conditions: dog
# How it was run: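 MDCKII-MDR1 and wild-type cells seeded at 2 × 10⁵ cells/well on Transwells and cultured 3 days. Test compound at 10 μM in HBSS with 25 mM HEPES, pH 7.4, added apical or basolateral in duplicate. Lucifer yellow used as integrity check; wells above 100 nm/s rejected. Sampled after 1 h at 37 °C and quantified by LC–MS/MS. Papp taken from the apical-to-basal direction.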
# Homo sapiens [16] = species on record: Homo sapiens; experiment: Selectivity ratio of Ki for full length recombinant GST-tagged VPS34 expressed in baculovirus expression system using PI/PS as substrate incubated for 60 mins in presence of ATP at Km concentration by luminescence assay to Ki for full length recombinant FLAG-tagged human ATM assessed as decrease in p53 S15 phosphorylation using full length myc-tagged p53 as substrate incubated for 30 mins in presence of ATP by ELISA
# How it was run: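 ADP-Glo luminescence read-out. ATM reaction: 0.75 nM enzyme, 25 nM myc-p53, 10 μM ATP, 30 min at 20 °C, p53 S15 phosphorylation by ELISA. Ki values are means of at least two experiments.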
# Homo sapiens [17] = species on record: Homo sapiens; experiment: Selectivity ratio of Ki for DNA-PK isolated from human HeLa nuclear extract using full length His-tagged p53 as substrate measured after 75 mins in presence of ATP by HTRF assay to Ki for full length recombinant FLAG-tagged human ATM assessed as decrease in p53 S15 phosphorylation using full length myc-tagged p53 as substrate incubated for 30 mins in presence of ATP by ELISA
# How it was run: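 HTRF detection of p53 S15 phosphorylation. ATM reaction: 0.75 nM enzyme, 25 nM myc-p53, 10 μM ATP, 30 min at 20 °C, anti-myc capture ELISA. Ki values are means of at least two experiments.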
# [18] = target: DNA-dependent protein kinase catalytic subunit (Homo sapiens, UniProt P78527); experiment: Inhibition of DNA-PK isolated from human HeLa nuclear extract using full length His-tagged p53 as substrate measured after 75 mins in presence of ATP by HTRF assay; format: subcellular, Nucleus
# How it was run: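 Buffer was 50 mM HEPES pH 7.5, 5 mM MgCl₂, 0.01% Brij35, 1 mM DTT and 1 μg/mL sheared calf thymus DNA; reaction ran 75 min at 20 °C. Stopped with d2-anti-6HIS and cryptate anti-phospho-p53 antibodies in KF/EDTA buffer. Read at 665/620 nm after 7 h.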
# [19] = Intrinsic clearance in C57Bl/6 mouse pooled liver microsomes at 1 uM measured up to 40 mins in presence of NADPH by LC-MS/MS analysis; format: ADME, Microsome; conditions: read-out: CLH
# How it was run: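 Reaction started with 1 mM NADPH. Sampled at 0, 5, 10, 20 and 40 min, quenched in acetonitrile with internal standard, and analysed by LC–MS/MS.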
# [20] = target: Serine/threonine-protein kinase mTOR (Homo sapiens, UniProt P42345); experiment: Binding affinity to mTOR (unknown origin)
# [21] = Half life in C57Bl/6 mouse at 0.8 mg/kg, iv administered as single dose; format: ADME, organism-based; conditions: in vivo; how it was run: as §1
# [22] = Volume of distribution at steady state in C57Bl/6 mouse at 0.8 mg/kg, iv administered as single dose; format: ADME, organism-based; conditions: in vivo, read-out: Vdss; how it was run: as §1
# [23] = Clearance in C57Bl/6 mouse at 0.8 mg/kg, iv administered as single dose; format: ADME, organism-based; conditions: in vivo; how it was run: as §1
# [24] = Brain to plasma permeability coefficient, Kp in C57Bl/6 mouse at 0.8 mg/kg, iv administered as single dose; format: ADME, organism-based; conditions: brain and plasma; how it was run: as §1
# [25] = Bioavailability in C57Bl/6 mouse at 10 mg/kg, po or 0.8 mg/kg, iv; format: ADME, organism-based; conditions: in vivo
# How it was run: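 An IV reference dose of 0.8 mg/kg was given. Plasma measured by LC–MS/MS, n = 3 per time point. %F calculated as dose-normalized PO AUCinf divided by dose-normalized IV AUCinf.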
# [26] = Unbound brain-to-plasma concentration ratio in C57Bl/6 mouse at 0.8 mg/kg, iv administered as single dose; format: ADME, organism-based; conditions: brain and plasma, read-out: K(p,uu,brain); how it was run: as §1
Compound,solubility kinetic at 2 h [1],IC50 [2],Ki [3],Vd [5],half-life [6],Kp [7],IC50 [8],clearance [9],Kp uu [11],Ki [12],Ratio [13],Papp A→B at 1 h [15],Ratio Ki (Homo sapiens [16]),Ratio Ki (Homo sapiens [17]),Ki [18],CLint scaled at 1 µM [19],also measured
O=c1cc(N2CCOCC2)cc(N2CCCC[C@@H]2Cc2ccccc2)[nH]1,59 µg/mL,8 µM,0.17 µM,,,,,,,,,,,,,,
COc1ccc2c(c1)Cc1cccc(-c3cc(=O)cc(N4CCOCC4)o3)c1S2,11 µg/mL,,,,,,,,,,,,,,,,solubility [4]: 1 µg/mL
O=c1cc(N2CCOCC2)cc(N2CCCCC[C@@H]2Cc2ccccc2)[nH]1,> 58 µg/mL,> 30 µM,0.05 µM,3.4 L/kg,1.6 h,0.41,0.23 µM,35 mL/min/kg,0.18,0.001 µM,4.3,55.6 ×10⁻⁶ cm/s,50,180,0.18 µM,69 mL/min/kg,Kd [10]: 11 µM; bioavailability [14]: 68%
C[C@@H]1CN(c2cc(N3C[C@@H]4C[C@@H]4[C@@H]3Cc3ccccc3)[nH]c(=O)c2)CCO1,23 µg/mL,13 µM,0.75 µM,,,,,,,,,,,,0.007 µM,,
O=c1cc(N2CCOCC2)cc(N2C[C@H]3C[C@H]3[C@@H]2Cc2ccccc2)[nH]1,59 µg/mL,> 30 µM,0.098 µM,4.7 L/kg,2.4 h,0.23,,33.3 mL/min/kg,0.12,0.002 µM,6.7,65.7 ×10⁻⁶ cm/s,49,80,0.16 µM,< 75 mL/min/kg,Kd [20]: 4.6 µM
C[C@@H]1CCN(c2nc(N3CCOCC3)cc(=O)[nH]2)[C@H]1Cc1ccccc1,33 µg/mL,5.5 µM,0.006 µM,,,,0.09 µM,,,0.0004 µM,,,15,275,0.11 µM,,half-life [21]: 0.75 h; Vd [22]: 11 L/kg; clearance [23]: 115 mL/min/kg; Kp [24]: 1; bioavailability [25]: 78%; Kp uu [26]: 0.47
